Assays:
[1] = test system: CHO-K1-BH4; test: Compound is tested for cytotoxicity in Chinese hamster ovary cells (CHO-K1-BH4) in the absence of S-9 microsome fraction at concentration 0.1*10e-4 micro M; format: functional, Cricetulus griseus
Outline: (§1)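 CHO-K1-BH4 cells exposed to test article for 5 h, with or without exogenous S-9 microsome fraction, then recovered overnight without compound before relative cytotoxicity was scored.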

[2] = test system: CHO-K1-BH4; test: Compound is tested for cytotoxicity in Chinese hamster ovary cells (CHO-K1-BH4) in the absence of S-9 microsome fraction at concentration 1.1*10e-4 micro M; format: functional, Cricetulus griseus; outline: as §1
[3] = test system: CHO-K1-BH4; test: Compound is tested for cytotoxicity in Chinese hamster ovary cells (CHO-K1-BH4) in the absence of S-9 microsome fraction at concentration 11.4*10e-4 micro M; format: functional, Cricetulus griseus; outline: as §1
[4] = test system: CHO-K1-BH4; test: Compound is tested for cytotoxicity in Chinese hamster ovary cells (CHO-K1-BH4) in the absence of S-9 microsome fraction at concentration 114*10e-4 micro M; format: functional, Cricetulus griseus; outline: as §1
[5] = test system: CHO-K1-BH4; test: Compound is tested for cytotoxicity in Chinese hamster ovary cells (CHO-K1-BH4) in the absence of S-9 microsome fraction at concentration 9 micro M; format: functional, Cricetulus griseus; outline: as §1
[6] = test system: CHO-K1-BH4; test: Compound is tested for cytotoxicity in Chinese hamster ovary cells (CHO-K1-BH4) in the presence of S-9 microsome fraction at concentration 0.1*10e-4 micro M; format: functional, Cricetulus griseus; outline: as §1
[7] = test system: CHO-K1-BH4; test: Compound is tested for cytotoxicity in Chinese hamster ovary cells (CHO-K1-BH4) in the presence of S-9 microsome fraction at concentration 1.1*10e-4 micro M; format: functional, Cricetulus griseus; outline: as §1
[8] = test system: CHO-K1-BH4; test: Compound is tested for cytotoxicity in Chinese hamster ovary cells (CHO-K1-BH4) in the presence of S-9 microsome fraction at concentration 11.4*10e-4 micro M; format: functional, Cricetulus griseus; outline: as §1
[9] = test system: CHO-K1-BH4; test: Compound is tested for cytotoxicity in Chinese hamster ovary cells (CHO-K1-BH4) in the presence of S-9 microsome fraction at concentration 114*10e-4 micro M; format: functional, Cricetulus griseus; outline: as §1
[10] = species: Mus musculus; test: Compound is evaluated for the ability to inhibit the passive cutaneous anaphylaxis (PCA) reaction in mouse in presence of Ag; format: functional
[11] = test system: CHO-K1-BH4; test: Compound is tested for cytotoxicity in Chinese hamster ovary cells (CHO-K1-BH4) in the absence of S-9 microsome fraction at concentration 0 micro M; format: functional, Cricetulus griseus
Outline: (§2)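 CHO-K1-BH4 cells exposed to the test article for 5 h with no exogenous S-9 microsome fraction, then given an overnight recovery period without compound. Relative cytotoxicity was scored afterwards, following the contract lab's CYT/CHO protocol.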

[12] = test system: CHO-K1-BH4; test: Compound is tested for cytotoxicity in Chinese hamster ovary cells (CHO-K1-BH4) in the absence of S-9 microsome fraction at concentration 0.4 micro M; format: functional, Cricetulus griseus; outline: as §2
[13] = test system: CHO-K1-BH4; test: Compound is tested for cytotoxicity in Chinese hamster ovary cells (CHO-K1-BH4) in the absence of S-9 microsome fraction at concentration 3.7 micro M; format: functional, Cricetulus griseus; outline: as §2
[14] = test system: CHO-K1-BH4; test: Compound is tested for cytotoxicity in Chinese hamster ovary cells (CHO-K1-BH4) in the absence of S-9 microsome fraction at concentration 360 micro M; format: functional, Cricetulus griseus; outline: as §2
[15] = test system: CHO-K1-BH4; test: Compound is tested for cytotoxicity in Chinese hamster ovary cells (CHO-K1-BH4) in the absence of S-9 microsome fraction at concentration 37 micro M; format: functional, Cricetulus griseus; outline: as §2
[16] = test system: CHO-K1-BH4; test: Compound is tested for cytotoxicity in Chinese hamster ovary cells (CHO-K1-BH4) in the presence of S-9 microsome fraction at concentration 3.7 micro M; format: functional, Cricetulus griseus
Outline: (§3)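 CHO-K1-BH4 cells exposed to the test article for 5 h with an S-9 microsome fraction present, then given an overnight compound-free recovery period. Relative cytotoxicity was assessed after recovery.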

[17] = test system: CHO-K1-BH4; test: Compound is tested for cytotoxicity in Chinese hamster ovary cells (CHO-K1-BH4) in the presence of S-9 microsome fraction at concentration 360 micro M; format: functional, Cricetulus griseus; outline: as §3
[18] = test system: CHO-K1-BH4; test: Compound is tested for cytotoxicity in Chinese hamster ovary cells (CHO-K1-BH4) in the presence of S-9 microsome fraction at concentration 37 micro M; format: functional, Cricetulus griseus; outline: as §3
[19] = test system: CHO-K1-BH4; test: Compound is tested for cytotoxicity in Chinese hamster ovary cells (CHO-K1-BH4) in the absence of S-9 microsome fraction at concentration 0.17 micro M; format: functional, Cricetulus griseus; outline: as §2
[20] = test system: CHO-K1-BH4; test: Compound is tested for cytotoxicity in Chinese hamster ovary cells (CHO-K1-BH4) in the absence of S-9 microsome fraction at concentration 1.1 micro M; format: functional, Cricetulus griseus; outline: as §2
[21] = test system: CHO-K1-BH4; test: Compound is tested for cytotoxicity in Chinese hamster ovary cells (CHO-K1-BH4) in the absence of S-9 microsome fraction at concentration 11 micro M; format: functional, Cricetulus griseus; outline: as §2
[22] = test system: CHO-K1-BH4; test: Compound is tested for cytotoxicity in Chinese hamster ovary cells (CHO-K1-BH4) in the absence of S-9 microsome fraction at concentration 1136 micro M; format: functional, Cricetulus griseus; outline: as §2
[23] = test system: CHO-K1-BH4; test: Compound is tested for cytotoxicity in Chinese hamster ovary cells (CHO-K1-BH4) in the presence of S-9 microsome fraction at concentration 0.17 micro M; format: functional, Cricetulus griseus; outline: as §3
[24] = test system: CHO-K1-BH4; test: Compound is tested for cytotoxicity in Chinese hamster ovary cells (CHO-K1-BH4) in the presence of S-9 microsome fraction at concentration 1.1 micro M; format: functional, Cricetulus griseus; outline: as §3
[25] = test system: CHO-K1-BH4; test: Compound is tested for cytotoxicity in Chinese hamster ovary cells (CHO-K1-BH4) in the presence of S-9 microsome fraction at concentration 11 micro M; format: functional, Cricetulus griseus; outline: as §3
[26] = test system: CHO-K1-BH4; test: Compound is tested for cytotoxicity in Chinese hamster ovary cells (CHO-K1-BH4) in the presence of S-9 microsome fraction at concentration 1136 micro M; format: functional, Cricetulus griseus; outline: as §3
[27] = test system: CHO-K1-BH4; test: Compound is tested for cytotoxicity in Chinese hamster ovary cells (CHO-K1-BH4) in the presence of S-9 microsome fraction at concentration 114 micro M; format: functional, Cricetulus griseus; outline: as §3

## Nc1ncnc2c1ccn2[C@@H]1O[C@H](CO)[C@@H](O)[C@H]1O [TUBERCIDIN]
[1]
  Inhibition: 10%
[2]
  Inhibition: 16%
[3]
  Inhibition: 92%
[4]
  Inhibition: 100%
[5]
  Inhibition: 11%
[6]
  Inhibition: 4%
[7]
  Inhibition: 9%
[8]
  Inhibition: 80%
[9]
  Inhibition: 100%
[10]
  grade: 1.17

## COC[C@H]1OC(n2ccc3c(N)ncnc32)[C@H](O)[C@@H]1O (stereo partly drawn)
[11]
  Inhibition: 0%
[12]
  Inhibition: 0%
[13]
  Inhibition: 12%
[14]
  Inhibition: 37%
[15]
  Inhibition: 30%
[16]
  Inhibition: 2%
[17]
  Inhibition: 99%
[18]
  Inhibition: 36%
[10]
  grade: 1.75

## Nc1ncnc2c1ncn2[C@@H]1O[C@H](CO)[C@@H](O)[C@H]1O [ADENOSINE]
[19]
  Inhibition: 0%
[20]
  Inhibition: 22%
[21]
  Inhibition: 19%
[22]
  Inhibition: 43%
[23]
  Inhibition: 0.04%
[24]
  Inhibition: 8%
[25]
  Inhibition: 0%
[26]
  Inhibition: 7%
[27]
  Inhibition: 0%
